In publication PMC4256430 (Journal of immunology (Baltimore, Md. : 1950), 2010):
Entries after “also recorded” stand apart in the source; their conditions may differ. Where two headings read alike, the source gives them in different places. No end group written: not given here.

Tests used:
[1] = tested on: ERK phosphorylation in peritoneal Mϕs (WT and Fpr2^−/−); experiment: ERK phosphorylation in Mϕs; type: cell-based, mouse; details: concentration range, 10 min at 37°C, n = 3; for ERK phosphorylation, Fpr2^−/− Mϕs: Fpr2^−/− Mϕs compared with WT
Method in brief: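 Peritoneal macrophages from WT littermates and Fpr2−/− mice were equilibrated 30 min in Glutamax DMEM with penicillin/streptomycin, then exposed to ligand concentration ranges for 10 min at 37°C. Lysates underwent SDS-PAGE and PVDF transfer. Blots were probed overnight for phospho-p44/42 and total p44/42 (each 1:1000), with HRP anti-rabbit and ECL detection. Read-out was the phospho-/total ERK ratio, from three distinct cultures (Mann-Whitney U).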

[2] = tested on: IL-1β–induced Gr1^+ cell recruitment, WT and Fpr2^−/− mice; experiment: IL-1β–induced air pouch, Gr1^+ cell; type: in vivo, mouse; details: 4 h; for inhibition of IL-1β-promoted Gr1^+ cell recruitment, WT: Ac2–26 dose-dependent, LXA4 and Cpd43 at anti-inflammatory doses, n = 6, p < 0.01
FPR2/ALX = details: ref [32]; cited from earlier work
Fpr2 [3] = details: cited from earlier work
all FPRs = details: in vitro experimental settings; ref [33]; cited from earlier work
Fpr2 [4] = type: binding, mouse; details: WT Mϕs; [125I]-labeled W-peptide
Method in brief: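 Primary peritoneal macrophages (10 × 10^6 cells/ml in PBS with Ca2+/Mg2+) were incubated with [125I]W-peptide tracer for 1 h on ice. Excess unlabeled W-peptide defined nonspecific binding; specific binding was calculated as total minus nonspecific. Cells were collected on GF/C filters by vacuum filtration and washed three times with ice-cold 10 mM Tris-HCl. Bound counts were read on a γ-counter. The experiment was repeated three times.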

Mϕs (WT and Fpr2^−/−) = experiment: Mϕ chemotaxis; type: cell-based, mouse; details: 120 min, 37°C, 5-μm pores; for Mϕ chemotaxis, Fpr2^−/− compared with WT: Fpr2^−/− Mϕs, for fMLP at concentrations >1 μM
Method in brief: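 Macrophages were either bone-marrow-derived (5 d in 20% FCS/30% L929-conditioned DMEM) or peritoneal cells elicited by Biogel (harvested 4 d after i.p. 2% P-100). Cells were suspended at 4 × 10^6/ml in RPMI 1640 with 0.1% BSA. 10^5 cells were placed above 5-μm polycarbonate filters, with stimuli below, for 120 min at 37°C/5% CO2. Migrated cells were quantified by 4 h alamarBlue fluorescence (ex 530–560, em 590 nm) against a macrophage standard curve. Three experiments, each in quadruplicate.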

[5] = tested on: zymosan-elicited Gr1^+ cell influx, WT and Fpr2^−/− mice; experiment: Zymosan-induced peritonitis, Gr1^+ cell recruitment; type: in vivo, mouse; details: 1 mg i.v. −10 min, zymosan 1 mg i.p., 4 h, n = 6, NS, mean ± SEM
Method in brief: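 Peritonitis was induced in WT and Fpr2−/− mice with zymosan A, 1 mg i.p. in 0.5 ml PBS. Test protein (1 mg) was given i.v. 10 min before zymosan. Cavities were lavaged at 4 h with PBS containing 25 U/ml heparin and 0.3 mM EDTA. Gr1+ cell influx was quantified by Turk's differential counts and flow cytometry, with percentage of events multiplied by total count per cavity.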

fpr1^−/− mice = details: ref [42]; cited from earlier work

## CC(C)c1c(NC(=O)Nc2ccc(Cl)cc2)c(=O)n(-c2ccccc2)n1C [Cpd43]
[1]
  ERK phosphorylation, WT Mϕs: concentration-dependent rapid phosphorylation of ERK
[2]; Fpr2^−/− mice, i.v., air pouch
  effect on IL-1β-promoted cell recruitment, Fpr2^−/−: ineffective
[2]; WT mice, i.v., air pouch
  inhibition of IL-1β-promoted Gr1^+ cell recruitment, WT: 50–75%
FPR2/ALX
  FPR2/ALX agonism: selective nonpeptidic FPR2/ALX agonist

## CCCCC[C@H](O)/C=C/C=C\C=C\C=C\[C@@H](O)[C@@H](O)CCCC(=O)O [LXA4, lipoxin A4]
[2]; Fpr2^−/− mice, i.v., air pouch
  effect on IL-1β-promoted cell recruitment, Fpr2^−/−: ineffective
[2]; WT mice, i.v., air pouch
  inhibition of IL-1β-promoted Gr1^+ cell recruitment, WT: 50–75%
Fpr2 [3]; ref [23]
  activation of Fpr2: known to be activated

## C[C@@H]1C[C@H]2[C@@H]3CCC4=CC(=O)C=C[C@]4(C)[C@@]3(F)[C@@H](O)C[C@]2(C)[C@@]1(O)C(=O)COP(=O)([O-])[O-].[Na+].[Na+] [dexamethasone, dexamethasone 21-phosphate disodium salt]
[2]; Fpr2^−/− mice, dexamethasone 0.5 mg/kg i.v. −1 h, IL-1β 20 ng
  efficacy in air pouch, Fpr2^−/− mice: reduced efficacy
[2]; WT mice, dexamethasone 0.5 mg/kg i.v. −1 h, IL-1β 20 ng
  Gr1^+ cell infiltrate into air pouch, WT: significantly reduced

## Ac-AMVSEFLKQAWIENEEQEYVVQTVK [Ac2–26]
All FPRs
  activation of FPRs: known to activate all FPRs

## WKYMVm [W-peptide]
[1]
  ERK phosphorylation, Fpr2^−/− Mϕs: absent
  ERK phosphorylation, WT Mϕs: concentration-dependent rapid phosphorylation of ERK
Fpr2 [4]
  binding sites revealed by Scatchard plot: both high- and low-affinity binding sites
Fpr2 [3]; high-affinity ligand, ref [30]
  ligand activity / affinity at Fpr2: high-affinity ligand for Fpr2

## formyl-Met-Leu-Phe [fMLP]
Mϕs (WT and Fpr2^−/−); mean of three experiments in quadruplicate
  concentration for optimal Mϕ chemotaxis: 1 µM
Mϕs (WT and Fpr2^−/−)
  Mϕ chemotaxis, Fpr2^−/− compared with WT: attenuated significantly

B1: SAA: serum amyloid A, purchased from PeproTech (protein, UniProt P0DJI8 19-122, looked up)
Serum amyloid A-1 protein: RSFFSFLGEAFDGARDMWRAYSDMREANYIGSDKYFHARGNYDAAKRGPGGAWAAEVITDARENIQRFFGHGAEDSLADQAANEWGRSGKDPNHFRPAGLPEKY
[1]
  ERK phosphorylation, Fpr2^−/− Mϕs: unchanged; also recorded: retained; also recorded: not diminished
[2]; Fpr2^−/− mice, i.v., air pouch
  effect on IL-1β-promoted cell recruitment, Fpr2^−/−: did not share this response
[2]; WT mice, i.v., air pouch, control values of 3.0 ± 0.4 × 10^6 per cavity
  increase in number of cells recruited by IL-1β over control: 1.5 fold
Mϕs (WT and Fpr2^−/−)
  Mϕ chemotaxis, Fpr2^−/− compared with WT: absent
Mϕs (WT and Fpr2^−/−); WT Mϕs
  Mϕ chemotaxis, WT: promoted consistently
Fpr2 [3]; ref [22]
  activation of Fpr2: known to be activated

B2: hrAnxA1: GST-tagged human recombinant annexin A1, produced in Escherichia coli (protein, UniProt P04083 2-346, looked up)
Annexin A1: AMVSEFLKQAWFIENEEQEYVQTVKSSKGGPGSAVSPYPTFNPSSDVAALHKAIMVKGVDEATIIDILTKRNNAQRQQIKAAYLQETGKPLDETLKKALTGHLEEVVLALLKTPAQFDADELRAAMKGLGTDEDTLIEILASRTNKEIRDINRVYREELKRDLAKDITSDTSGDFRNALLSLAKGDRSEDFGVNEDLADSDARALYEAGERRKGTDVNVFNTILTTRSYPQLRRVFQKYTKYSKHDMNKVLDLELKGDIEKCLTAIVKCATSKPAFFAEKLHQAMKGVGTRHKALIRIMVSRSEIDMNDIKAFYQKMYGISLCQAILDETKGDYEKILVALCGGN
modifications: GST tag
[2]; Fpr2^−/− mice, i.v. −10 min, IL-1β 20 ng, NS
  inhibition of PMN accumulation in air pouch, Fpr2^−/− mice: 25–30%
[2]; WT mice, i.v. −10 min, IL-1β 20 ng
  inhibition of PMN accumulation in air pouch, dose dependence: dose-response inhibition
[5]
  reduction of Gr1^+ cell content in peritoneal fluids, Fpr2^−/−: −5 ± 12%
fpr1^−/− mice
  anti-migratory action in fpr1^−/− mice: a high proportion of the anti-migratory action of hrAnxA1 is retained
